From ChEMBL document CHEMBL3525967, “In vitro glucuronidation of the antibacterial triclocarban and its oxidative metabolites” (Drug Metab Dispos, 2012)

Assays:
[1] = target: T1, UDP-glucuronosyltransferase 1A3 (Homo sapiens, UniProt P35503); assay: Drug metabolism assessed as human UGT1A3-mediated glucuronidation expressed in baculovirus infected insect sf9 cells incubated for 5 mins prior to UDPGA addition measured after 5 to 30 mins by LC-UV analysis; type: ADME
T1 sequence (P35503 whole entry): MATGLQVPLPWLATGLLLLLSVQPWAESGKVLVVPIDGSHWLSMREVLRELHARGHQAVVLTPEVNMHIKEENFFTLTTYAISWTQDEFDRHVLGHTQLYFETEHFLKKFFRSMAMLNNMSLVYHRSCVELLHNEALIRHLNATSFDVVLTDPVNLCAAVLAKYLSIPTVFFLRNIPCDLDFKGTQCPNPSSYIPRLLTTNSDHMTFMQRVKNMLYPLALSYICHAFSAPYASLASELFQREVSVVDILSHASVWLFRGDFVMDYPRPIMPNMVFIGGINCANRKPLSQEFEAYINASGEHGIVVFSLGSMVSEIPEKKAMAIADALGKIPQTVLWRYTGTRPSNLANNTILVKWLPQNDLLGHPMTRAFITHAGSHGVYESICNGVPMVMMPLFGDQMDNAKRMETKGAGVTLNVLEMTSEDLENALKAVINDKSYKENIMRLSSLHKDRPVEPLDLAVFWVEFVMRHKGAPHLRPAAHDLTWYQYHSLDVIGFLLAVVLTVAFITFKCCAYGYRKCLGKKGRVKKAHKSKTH
Outline: (§1)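 Microsomes or Sf-9 Supersomes (5 µg protein in 200 µL 100 mM potassium phosphate pH 7.4) pre-treated with alamethicin on ice 15 min; substrate 10 µM final (2% DMSO), MgCl2 and saccharolactone 10 mM each; 5 min preincubation at 37 °C, then UDPGA to start. Samples taken at 5, 10, 15, 30 min (or 2, 5, 10, 15 min) into ACN with internal standard; LC-UV-ESI-MS/MS.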

[2] = target: T2, UDP-glucuronosyltransferase 1A7 (Homo sapiens, UniProt Q9HAW7); assay: Drug metabolism assessed as human UGT1A7-mediated glucuronidation expressed in baculovirus infected insect sf9 cells incubated for 5 mins prior to UDPGA addition measured after 5 to 30 mins by LC-UV analysis; type: ADME; outline: as §1
T2 sequence (Q9HAW7 whole entry): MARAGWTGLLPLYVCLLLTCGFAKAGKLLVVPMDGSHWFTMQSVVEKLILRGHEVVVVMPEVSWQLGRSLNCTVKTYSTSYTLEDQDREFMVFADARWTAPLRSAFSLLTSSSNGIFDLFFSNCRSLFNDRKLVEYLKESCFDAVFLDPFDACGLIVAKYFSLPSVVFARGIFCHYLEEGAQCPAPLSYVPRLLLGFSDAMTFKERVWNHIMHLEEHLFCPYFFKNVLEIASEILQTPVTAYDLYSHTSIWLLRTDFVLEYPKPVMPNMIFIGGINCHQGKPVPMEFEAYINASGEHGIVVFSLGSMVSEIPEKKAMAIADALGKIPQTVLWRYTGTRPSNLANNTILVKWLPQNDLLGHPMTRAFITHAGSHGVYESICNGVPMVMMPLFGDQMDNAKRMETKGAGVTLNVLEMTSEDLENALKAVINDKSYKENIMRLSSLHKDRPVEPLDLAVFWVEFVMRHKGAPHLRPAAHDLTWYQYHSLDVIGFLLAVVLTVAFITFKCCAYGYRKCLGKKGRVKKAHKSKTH

[3] = Drug metabolism in B6C3F1 mouse liver microsomes assessed as glucuronidation incubated for 5 mins prior to UDPGA addition measured after 5 to 30 mins by LC-UV analysis; type: ADME; outline: as §1
[4] = Drug metabolism in microsomes (unknown origin) assessed as retention time treated with 10 uM triclocarban by LC-UV-MS method; type: ADME, Microsome
[5] = Drug metabolism in human kidney microsomes assessed as glucuronidation incubated for 5 mins prior to UDPGA addition measured after 5 to 30 mins by LC-UV analysis; type: ADME; outline: as §1
[6] = target: T3, UDP-glucuronosyltransferase 1A9 (Homo sapiens, UniProt O60656); assay: Drug metabolism assessed as human UGT1A9-mediated glucuronidation expressed in baculovirus infected insect sf9 cells incubated for 5 mins prior to UDPGA addition measured after 5 to 30 mins by LC-UV analysis; type: ADME; outline: as §1
T3 sequence (O60656 whole entry): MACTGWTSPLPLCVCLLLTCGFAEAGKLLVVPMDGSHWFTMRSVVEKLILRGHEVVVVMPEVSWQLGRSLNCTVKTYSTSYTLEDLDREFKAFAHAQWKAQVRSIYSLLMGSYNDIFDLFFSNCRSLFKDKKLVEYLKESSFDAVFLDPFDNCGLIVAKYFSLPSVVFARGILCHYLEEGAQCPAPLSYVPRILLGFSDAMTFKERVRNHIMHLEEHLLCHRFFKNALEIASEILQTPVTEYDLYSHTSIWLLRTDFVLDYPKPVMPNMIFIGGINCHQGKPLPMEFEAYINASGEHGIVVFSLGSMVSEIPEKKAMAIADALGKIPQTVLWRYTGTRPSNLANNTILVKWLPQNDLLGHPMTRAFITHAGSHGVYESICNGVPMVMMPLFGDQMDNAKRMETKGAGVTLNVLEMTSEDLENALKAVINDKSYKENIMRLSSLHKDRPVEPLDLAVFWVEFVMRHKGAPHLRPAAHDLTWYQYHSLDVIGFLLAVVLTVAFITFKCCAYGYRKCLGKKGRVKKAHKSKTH

[7] = target: T4, UDP-glucuronosyltransferase 1A10 (Homo sapiens, UniProt Q9HAW8); assay: Drug metabolism assessed as human UGT1A10-mediated glucuronidation expressed in baculovirus infected insect sf9 cells incubated for 5 mins prior to UDPGA addition measured after 5 to 30 mins by LC-UV analysis; type: ADME; outline: as §1
T4 sequence (Q9HAW8 whole entry): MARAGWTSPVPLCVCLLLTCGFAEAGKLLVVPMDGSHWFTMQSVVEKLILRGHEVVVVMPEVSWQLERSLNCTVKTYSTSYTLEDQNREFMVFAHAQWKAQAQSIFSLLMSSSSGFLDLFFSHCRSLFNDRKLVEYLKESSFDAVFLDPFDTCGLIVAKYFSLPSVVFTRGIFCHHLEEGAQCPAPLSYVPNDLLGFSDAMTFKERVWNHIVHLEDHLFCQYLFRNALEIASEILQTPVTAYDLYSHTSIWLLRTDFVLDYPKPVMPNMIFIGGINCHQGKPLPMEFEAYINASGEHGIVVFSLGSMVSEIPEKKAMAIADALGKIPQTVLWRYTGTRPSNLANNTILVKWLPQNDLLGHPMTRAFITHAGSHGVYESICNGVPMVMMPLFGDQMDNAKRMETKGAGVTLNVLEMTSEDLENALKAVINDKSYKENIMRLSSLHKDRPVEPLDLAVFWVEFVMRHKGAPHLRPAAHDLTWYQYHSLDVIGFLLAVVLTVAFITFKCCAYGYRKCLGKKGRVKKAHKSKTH

Drug metabolism [1] [pmol/min/mg]	Drug metabolism [2] [pmol/min/mg]	Drug metabolism [3] [pmol/min/mg]	Retention_time [4] [min]	Drug metabolism [5] [pmol/min/mg]	Drug metabolism [6] [pmol/min/mg]	Drug metabolism [7] [pmol/min/mg]	Drug metabolism ([7]; BLD = below limit of detection)	SMILES
390	870	2600	6.81	5600	1200	210	–	O=C(Nc1ccc(Cl)c(Cl)c1)Nc1ccc(Cl)cc1O
410	1100	7900	7.45	7700	2400	280	–	O=C(Nc1ccc(Cl)cc1)Nc1cc(Cl)c(Cl)cc1O
540	1700	14700	4.61	4200	840	–	BLD	O=C(Nc1ccc(Cl)c(O)c1)Nc1ccc(Cl)c(Cl)c1
